These results are taken from ChEMBL document CHEMBL4406851, “Design, synthesis and biological evaluation of cinnamic acid derivatives with synergetic neuroprotection and angiogenesis effect” (Eur J Med Chem, 2019).

Molecules are shown by their SMILES.

One assay deals with SH-SY5Y. In words: Neuroprotective activity against H2O2-induced cell damage in human SH-SY5Y cells assessed as increase in cell viability preincubated for 24 hrs followed by H2O2 addition and measured after 4 hrs by MTT assay. Type of assay: functional, cell-based. The procedure, abridged:
(§1)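 Cells at 3.5×10^4 cells/mL in 96-well plates were grown 24 h (37 °C, 5% CO2). Test agent was added at five concentrations for 24 h, then H2O2 (4.8 mM stock) to model and drug wells. After PBS washes, MTT (5 mg/mL) was added for 4 h, formazan was dissolved in DMSO and OD was read at 550 nm. Proliferation rate = (drug − injury OD)/(control − injury OD). EC50 came from a formula using maximum concentration and summed, maximal and minimal rates.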

The nature of assay [1]: Neuroprotective activity against H2O2-induced cell damage in human HBMEC2 cells assessed as increase in cell viability preincubated for 24 hrs followed by H2O2 addition and measured after 4 hrs by MTT assay. As to conditions: HBMEC-2. It counts as functional, cell-based. Summed up: as §1
On the technique in general: Tetrazolium assays rely on reduction of a dye to a coloured formazan, in cell work by metabolically active cells.

Broadly, the EC50 is the concentration that produces a half-maximal response.

Turning to `COc1cc(CNC(=O)/C=C/c2ccc(OC)c(OC)c2OC)ccc1O`, the results for the half-maximal effective concentration (EC50) (in the assay on SH-SY5Y; in assay [1]) were 7.45 µM and 4.82 µM, respectively.
The matching figures for `COc1cc(CNC(=O)/C=C/c2cccc(OC)c2OC)ccc1O`: 5.49 µM and 13.1 µM.
Regarding `COc1cc(CNC(=O)/C=C/c2ccc(OCc3nc(C)c(C)nc3C)c(OC)c2)ccc1O`, the half-maximal effective concentration (EC50) amounted to 10.2 µM in the assay on SH-SY5Y and 11.6 µM in assay [1].
On to `COc1cc(CNC(=O)/C=C/c2ccccc2)ccc1OCc1nc(C)c(C)nc1C`, for which the concentration for a half-maximal effect (EC50) in the assay with SH-SY5Y stood at 7.31 µM; in assay [1], 4.99 µM.
As to `COc1ccc(OC)c(/C=C/C(=O)NCc2ccc(OCc3nc(C)c(C)nc3C)c(OC)c2)c1`, the figures for the EC50 (in the assay on SH-SY5Y; in assay [1]) were 11 µM and 11.8 µM, respectively.
The matching figures for `COc1ccc(/C=C/C(=O)NCc2ccc(O)c(OC)c2)cc1O`: 7.85 µM and 11.8 µM.
The matching figures for `COc1cc(CNC(=O)/C=C/c2ccccc2OCc2nc(C)c(C)nc2C)ccc1OCc1nc(C)c(C)nc1C`: 6.28 µM and 15.1 µM.
In the case of `COc1cc(/C=C/C(=O)NCc2ccc(OCc3nc(C)c(C)nc3C)c(OC)c2)ccc1OCc1nc(C)c(C)nc1C`, the EC50 was 11.1 µM in the assay with SH-SY5Y and 14.5 µM in assay [1].
Turning to `COc1cc(CNC(=O)/C=C/c2ccc(O)cc2)ccc1O`, the EC50 was 6 µM in the assay with SH-SY5Y and 8.04 µM in assay [1].
On to `CC1=NN(c2ccccc2)C(=O)C1` [EDARAVONE], for which the concentration giving a half-maximal response (EC50) is 3.75 µM in the assay with SH-SY5Y and 4.61 µM in assay [1].
The matching figures for `COc1cc(CNC(=O)/C=C/c2ccccc2O)ccc1OCc1nc(C)c(C)nc1C`: 5.3 µM and 6.07 µM.
The matching figures for `COc1cc(CNC(=O)/C=C/c2ccccc2O)ccc1O`: 9.76 µM and 7.46 µM.
For `COc1cc(CNC(=O)/C=C/c2cccc(O)c2)ccc1O`, the half-maximal effective concentration (EC50) in the assay with SH-SY5Y came out at 8.62 µM; in assay [1] it was 5.75 µM.
For `COc1cc(CNC(=O)/C=C/c2cc(OC)c(OC)c(OC)c2)ccc1O`, the EC50 in the assay on SH-SY5Y was found to be 5.91 µM; in assay [1], 2.59 µM.
With `COc1cc(CNC(=O)/C=C/c2ccc(OCc3nc(C)c(C)nc3C)cc2)ccc1OCc1nc(C)c(C)nc1C`, the 50% effective concentration (EC50) in the assay on SH-SY5Y turned out to be 7.77 µM; in assay [1], 21.4 µM.
Turning to `COc1cc(CNC(=O)/C=C/c2cccc(O)c2)ccc1OCc1nc(C)c(C)nc1C`, the concentration for a half-maximal effect (EC50) was 3.68 µM in the assay with SH-SY5Y and 6.17 µM in assay [1].
The matching figures for `COc1cc(CNC(=O)/C=C/c2ccc(OC)c(OCc3nc(C)c(C)nc3C)c2)ccc1OCc1nc(C)c(C)nc1C`: 11.6 µM and 14.6 µM.
For the compound `COc1cc(CNC(=O)CCCC/C=C/C(C)C)ccc1O` [CAPSAICIN], the concentration giving a half-maximal response (EC50) in the assay on SH-SY5Y turned out to be 14 µM; in assay [1], 16.4 µM.
The matching figures for `COc1cc(CNC(=O)/C=C/c2ccccc2)ccc1O`: 3.66 µM and 9.8 µM.
The matching figures for `COc1cc(CNC(=O)/C=C/c2cccc(OC)c2OC)ccc1OCc1nc(C)c(C)nc1C`: 7.15 µM and 6.31 µM.
On to `COc1cccc(/C=C/C(=O)NCc2ccc(OCc3nc(C)c(C)nc3C)c(OC)c2)c1`, for which the 50% effective concentration (EC50) in the assay on SH-SY5Y is 4.32 µM; in assay [1] it was 9.87 µM.
With `COc1ccc(/C=C/C(=O)NCc2ccc(OCc3nc(C)c(C)nc3C)c(OC)c2)cc1`, the concentration giving a half-maximal response (EC50) with SH-SY5Y is 5.05 µM; in assay [1] it was 6.56 µM.
With `COc1cc(CNC(=O)/C=C/c2cccc(OCc3nc(C)c(C)nc3C)c2)ccc1OCc1nc(C)c(C)nc1C`, the EC50 turned out to be 8.7 µM with SH-SY5Y and 12.8 µM in assay [1].
Take `COc1ccc(/C=C/C(=O)NCc2ccc(O)c(OC)c2)cc1`: the half-maximal effective concentration (EC50) in the assay with SH-SY5Y was found to be 11.4 µM; in assay [1], 10.4 µM.
The matching figures for `COc1ccccc1/C=C/C(=O)NCc1ccc(OCc2nc(C)c(C)nc2C)c(OC)c1`: 7.15 µM and 12 µM.
As for `COc1cc(/C=C/C(=O)NCc2ccc(OCc3nc(C)c(C)nc3C)c(OC)c2)cc(OC)c1`, the EC50 in the assay on SH-SY5Y was 8.66 µM; in assay [1], 12.9 µM.
Regarding `COc1cc(/C=C/C(=O)NCc2ccc(O)c(OC)c2)cc(OC)c1`, the EC50 in the assay with SH-SY5Y stood at 4.86 µM; in assay [1] it was 7.81 µM.
On to `COc1cc(CNC(=O)/C=C/c2ccccc2OC)ccc1O`, for which the EC50 stood at 5.98 µM in the assay with SH-SY5Y and 6.48 µM in assay [1].
Consider `COc1cc(CNC(=O)/C=C/c2ccc(O)cc2)ccc1OCc1nc(C)c(C)nc1C`, for which the values for the EC50 (in the assay with SH-SY5Y; in assay [1]) were 3.74 µM and 6.23 µM, respectively.
The matching figures for `COc1cc(OC)c(OC)cc1/C=C/C(=O)NCc1ccc(OCc2nc(C)c(C)nc2C)c(OC)c1`: 3.62 µM and 12.5 µM.
The matching figures for `COc1cc(CNC(=O)/C=C/c2ccc(OCc3nc(C)c(C)nc3C)cc2)ccc1O`: 5.37 µM and 12.5 µM.
Consider `COc1cc(CNC(=O)/C=C/c2cc(OC)c(OC)c(OC)c2)ccc1OCc1nc(C)c(C)nc1C`, for which the EC50 with SH-SY5Y was 11.5 µM; in assay [1], 3.55 µM.
The matching figures for `COc1ccc(OC)c(/C=C/C(=O)NCc2ccc(O)c(OC)c2)c1`: 9.5 µM and 10.5 µM.
The matching figures for `COc1ccc(/C=C/C(=O)NCc2ccc(OCc3nc(C)c(C)nc3C)c(OC)c2)cc1OC`: 4.47 µM and 15.8 µM.
Take `COc1ccc(/C=C/C(=O)NCc2ccc(OCc3nc(C)c(C)nc3C)c(OC)c2)cc1O`: the results for the EC50 (with SH-SY5Y; in assay [1]) were 8.56 µM and 13.5 µM, respectively.
Regarding `COc1cc(CNC(=O)/C=C/c2ccc(OC)c(OC)c2)ccc1O`, the concentration giving a half-maximal response (EC50) is 11 µM with SH-SY5Y and 8.85 µM in assay [1].
For the compound `COc1cc(CNC(=O)/C=C/c2ccc(OC)c(OC)c2OC)ccc1OCc1nc(C)c(C)nc1C`, the 50% effective concentration (EC50) in the assay on SH-SY5Y amounted to 3.84 µM; in assay [1], 18.1 µM.
Regarding `COc1cc(/C=C/C(=O)NCc2ccc(OCc3nc(C)c(C)nc3C)c(OC)c2)ccc1O`, the EC50 was 13.4 µM in the assay with SH-SY5Y and 5.81 µM in assay [1].
The matching figures for `COc1cc(CNC(=O)/C=C/c2ccc(OC)c(OCc3nc(C)c(C)nc3C)c2)ccc1O`: 9.25 µM and 9.3 µM.
On to `Cc1nc(C)c(C)nc1C` [LIGUSTRAZINE], for which the EC50 with SH-SY5Y was 17.6 µM; in assay [1], 15.2 µM.
For the compound `COc1cc(/C=C/C(=O)NCc2ccc(O)c(OC)c2)ccc1O`, the concentration giving a half-maximal response (EC50) with SH-SY5Y amounted to 9.3 µM; in assay [1] it was 6.34 µM.
Consider `COc1cc(CNC(=O)/C=C/c2ccccc2OCc2nc(C)c(C)nc2C)ccc1O`, for which the results for the EC50 (with SH-SY5Y; in assay [1]) were 12 µM and 6.65 µM, respectively.
For the compound `COc1cccc(/C=C/C(=O)NCc2ccc(O)c(OC)c2)c1`, the concentration for a half-maximal effect (EC50) came to 5.24 µM in the assay with SH-SY5Y and 7.11 µM in assay [1].
The matching figures for `COc1cc(CNC(=O)/C=C/c2cccc(OCc3nc(C)c(C)nc3C)c2)ccc1O`: 8.09 µM and 10.6 µM.
